Assay results reported in ChEMBL document CHEMBL5260840 (J Med Chem, 2019).
Blank lines part the entries; values can stand above or below the compound they belong to. The source made the active and inactive calls. The rule behind the calls is not given here.

What was measured:
Type in all cases: cell-based
[1] = target: T1, von Hippel-Lindau disease tumor suppressor/Bromodomain-containing protein 9 (Homo sapiens) (UniProt Q9H8M2+P40337); assay: PROTAC activity at VHL/BRD9 in human Ri-1 cells assessed as remaining BRD9 protein level at 100 nM incubated for 2 hrs by Western blot analysis relative to control
Summary of the method: (§1)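 Ri-1 cells exposed to compound for the stated time before harvest; BRD9, BRD7 and β-actin measured by Western blot, band intensities quantified and set against DMSO-treated control.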

[2] = target: T1, von Hippel-Lindau disease tumor suppressor/Bromodomain-containing protein 9 (Homo sapiens); assay: PROTAC activity at VHL/BRD9 in human Ri-1 cells assessed as remaining BRD9 protein level at 10 nM incubated for 8 hrs by Western blot analysis relative to control; summary of the method: as §1
[3] = target: T2, von Hippel-Lindau disease tumor suppressor/Bromodomain-containing protein 7 (Homo sapiens) (UniProt Q9NPI1+P40337); assay: PROTAC activity at VHL/BRD7 in human Ri-1 cells assessed as remaining BRD7 protein level at 1 uM incubated for 8 hrs by Western blot analysis relative to control
[4] = target: T1, von Hippel-Lindau disease tumor suppressor/Bromodomain-containing protein 9 (Homo sapiens); assay: PROTAC activity at VHL/BRD9 in human Ri-1 cells assessed as remaining BRD9 protein level at 100 nM incubated for 8 hrs by Western blot analysis relative to control; summary of the method: as §1
[5] = target: T1, von Hippel-Lindau disease tumor suppressor/Bromodomain-containing protein 9 (Homo sapiens); assay: PROTAC activity at VHL/BRD9 in human Ri-1 cells assessed as remaining BRD9 protein level at 1 nM incubated for 2 hrs by Western blot analysis relative to control; summary of the method: as §1
[6] = target: T2, von Hippel-Lindau disease tumor suppressor/Bromodomain-containing protein 7 (Homo sapiens); assay: PROTAC activity at VHL/BRD7 in human Ri-1 cells assessed as remaining BRD7 protein level at 1 nM incubated for 2 hrs by Western blot analysis relative to control
[7] = target: T1, von Hippel-Lindau disease tumor suppressor/Bromodomain-containing protein 9 (Homo sapiens); assay: PROTAC activity at VHL/BRD9 in human Ri-1 cells assessed as remaining BRD9 protein level at 10 nM incubated for 2 hrs by Western blot analysis relative to control; summary of the method: as §1
[8] = target: T2, von Hippel-Lindau disease tumor suppressor/Bromodomain-containing protein 7 (Homo sapiens); assay: PROTAC activity at VHL/BRD7 in human Ri-1 cells assessed as remaining BRD7 protein level at 100 nM incubated for 8 hrs by Western blot analysis relative to control; summary of the method: as §1
[9] = target: T2, von Hippel-Lindau disease tumor suppressor/Bromodomain-containing protein 7 (Homo sapiens); assay: PROTAC activity at VHL/BRD7 in human HeLa cells assessed as remaining BRD7 protein level at 1 uM incubated for 4 hrs by Western blot analysis relative to control
[10] = target: T1, von Hippel-Lindau disease tumor suppressor/Bromodomain-containing protein 9 (Homo sapiens); assay: PROTAC activity at VHL/BRD9 in human Ri-1 cells assessed as remaining BRD9 protein level at 1 uM incubated for 8 hrs by Western blot analysis relative to control; summary of the method: as §1
[11] = target: T2, von Hippel-Lindau disease tumor suppressor/Bromodomain-containing protein 7 (Homo sapiens); assay: PROTAC activity at VHL/BRD7 in human Ri-1 cells assessed as remaining BRD7 protein level at 10 nM incubated for 8 hrs by Western blot analysis relative to control; summary of the method: as §1
[12] = target: T2, von Hippel-Lindau disease tumor suppressor/Bromodomain-containing protein 7 (Homo sapiens); assay: PROTAC activity at VHL/BRD7 in human Ri-1 cells assessed as remaining BRD7 protein level at 0.1 nM incubated for 8 hrs by Western blot analysis relative to control
[13] = target: T1, von Hippel-Lindau disease tumor suppressor/Bromodomain-containing protein 9 (Homo sapiens); assay: PROTAC activity at VHL/BRD9 in human Ri-1 cells assessed as remaining BRD9 protein level at 1 uM incubated for 2 hrs by Western blot analysis relative to control; summary of the method: as §1
[14] = target: T2, von Hippel-Lindau disease tumor suppressor/Bromodomain-containing protein 7 (Homo sapiens); assay: PROTAC activity at VHL/BRD7 in human Ri-1 cells assessed as remaining BRD7 protein level at 1 uM incubated for 2 hrs by Western blot analysis relative to control
[15] = target: T1, von Hippel-Lindau disease tumor suppressor/Bromodomain-containing protein 9 (Homo sapiens); assay: PROTAC activity at VHL/BRD9 in human Ri-1 cells assessed as remaining BRD9 protein level at 1 nM incubated for 8 hrs by Western blot analysis relative to control; summary of the method: as §1
[16] = target: T2, von Hippel-Lindau disease tumor suppressor/Bromodomain-containing protein 7 (Homo sapiens); assay: PROTAC activity at VHL/BRD7 in human Ri-1 cells assessed as remaining BRD7 protein level at 1 nM incubated for 8 hrs by Western blot analysis relative to control
[17] = target: T2, von Hippel-Lindau disease tumor suppressor/Bromodomain-containing protein 7 (Homo sapiens); assay: PROTAC activity at VHL/BRD7 in human Ri-1 cells assessed as remaining BRD7 protein level at 10 nM incubated for 2 hrs by Western blot analysis relative to control
[18] = target: T2, von Hippel-Lindau disease tumor suppressor/Bromodomain-containing protein 7 (Homo sapiens); assay: PROTAC activity at VHL/BRD7 in human Ri-1 cells assessed as remaining BRD7 protein level at 100 nM incubated for 2 hrs by Western blot analysis relative to control; summary of the method: as §1
[19] = target: T1, von Hippel-Lindau disease tumor suppressor/Bromodomain-containing protein 9 (Homo sapiens); assay: PROTAC activity at VHL/BRD9 in human Ri-1 cells assessed as remaining BRD9 protein level at 0.1 nM incubated for 8 hrs by Western blot analysis relative to control; summary of the method: as §1
[20] = target: T2, von Hippel-Lindau disease tumor suppressor/Bromodomain-containing protein 7 (Homo sapiens); assay: PROTAC activity at VHL/BRD7 in human Ri-1 cells assessed as remaining BRD7 protein level at 10000 nM incubated for 2 hrs by Western blot analysis relative to control; summary of the method: as §1
[21] = target: T1, von Hippel-Lindau disease tumor suppressor/Bromodomain-containing protein 9 (Homo sapiens); assay: PROTAC activity at VHL/BRD9 in human Ri-1 cells assessed as remaining BRD9 protein level at 10000 nM incubated for 2 hrs by Western blot analysis relative to control; summary of the method: as §1
[22] = target: T2, von Hippel-Lindau disease tumor suppressor/Bromodomain-containing protein 7 (Homo sapiens); assay: PROTAC activity at VHL/BRD7 in human Ri-1 cells assessed as BRD7 protein degradation at 100 nM incubated for 4 hrs by Western blot analysis
[23] = target: T1, von Hippel-Lindau disease tumor suppressor/Bromodomain-containing protein 9 (Homo sapiens); assay: PROTAC activity at VHL/BRD9 in human Ri-1 cells assessed as BRD9 protein degradation at 100 nM incubated for 4 hrs by MS proteomics analysis
Summary of the method: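 RI-1 cells treated in triplicate with compound (100 nM) or DMSO for 4 h; whole-cell proteome quantified by MS (6273 proteins), fold change versus control with t-test P-values.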

[24] = target: T2, von Hippel-Lindau disease tumor suppressor/Bromodomain-containing protein 7 (Homo sapiens); assay: PROTAC activity at VHL/BRD7 in human Ri-1 cells assessed as BRD7 protein degradation at 100 nM incubated for 4 hrs by MS proteomics analysis
[25] = target: T1, von Hippel-Lindau disease tumor suppressor/Bromodomain-containing protein 9 (Homo sapiens); assay: PROTAC activity at VHL/BRD9 in human Ri-1 cells assessed as BRD9 protein degradation at 100 nM incubated for 4 hrs by Western blot analysis; summary of the method: as §1

T2 sequence (P40337 whole entry, looked up): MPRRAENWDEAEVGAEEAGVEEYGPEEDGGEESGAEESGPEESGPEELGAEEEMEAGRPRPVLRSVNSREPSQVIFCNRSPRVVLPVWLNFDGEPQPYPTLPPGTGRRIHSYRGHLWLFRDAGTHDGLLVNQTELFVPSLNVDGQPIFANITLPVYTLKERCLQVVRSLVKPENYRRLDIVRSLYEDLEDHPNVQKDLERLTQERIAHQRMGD
T2 sequence (Q9NPI1 whole entry, looked up): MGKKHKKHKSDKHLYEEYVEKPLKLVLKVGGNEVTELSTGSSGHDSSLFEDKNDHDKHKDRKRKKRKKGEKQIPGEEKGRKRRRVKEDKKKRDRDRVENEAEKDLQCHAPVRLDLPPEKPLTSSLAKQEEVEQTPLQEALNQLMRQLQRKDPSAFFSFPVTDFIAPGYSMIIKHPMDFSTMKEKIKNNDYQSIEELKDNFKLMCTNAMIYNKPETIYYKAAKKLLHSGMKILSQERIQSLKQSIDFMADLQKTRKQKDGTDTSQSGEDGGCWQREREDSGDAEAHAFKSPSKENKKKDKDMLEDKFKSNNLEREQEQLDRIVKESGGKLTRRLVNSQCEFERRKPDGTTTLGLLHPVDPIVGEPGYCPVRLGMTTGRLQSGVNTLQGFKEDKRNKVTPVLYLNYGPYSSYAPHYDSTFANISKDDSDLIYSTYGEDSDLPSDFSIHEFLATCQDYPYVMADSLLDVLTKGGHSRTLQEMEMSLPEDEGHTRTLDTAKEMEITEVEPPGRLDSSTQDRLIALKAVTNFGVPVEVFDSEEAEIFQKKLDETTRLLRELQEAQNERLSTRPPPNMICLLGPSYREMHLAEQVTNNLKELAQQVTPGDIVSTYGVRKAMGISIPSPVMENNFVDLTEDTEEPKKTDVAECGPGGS
T1 sequence (P40337 whole entry, looked up): as the sequence (P40337 whole entry, looked up) above
T1 sequence (Q9H8M2 whole entry, looked up): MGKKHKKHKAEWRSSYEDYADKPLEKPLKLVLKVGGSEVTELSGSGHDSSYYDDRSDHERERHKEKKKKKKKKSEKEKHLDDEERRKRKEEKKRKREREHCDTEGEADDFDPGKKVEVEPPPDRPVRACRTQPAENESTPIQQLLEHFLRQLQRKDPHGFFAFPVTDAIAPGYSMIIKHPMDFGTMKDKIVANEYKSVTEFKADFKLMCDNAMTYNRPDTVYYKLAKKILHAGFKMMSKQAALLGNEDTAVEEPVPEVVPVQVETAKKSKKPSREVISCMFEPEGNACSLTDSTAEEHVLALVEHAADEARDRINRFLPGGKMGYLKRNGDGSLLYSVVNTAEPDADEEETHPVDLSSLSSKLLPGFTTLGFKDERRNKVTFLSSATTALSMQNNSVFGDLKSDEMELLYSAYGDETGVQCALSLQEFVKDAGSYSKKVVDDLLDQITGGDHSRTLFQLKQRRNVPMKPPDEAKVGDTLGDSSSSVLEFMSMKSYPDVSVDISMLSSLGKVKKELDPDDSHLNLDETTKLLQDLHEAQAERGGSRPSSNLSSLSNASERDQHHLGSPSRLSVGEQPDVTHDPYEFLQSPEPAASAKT

- Activity [1]: 50%
- Activity [2]: 103%
- Activity [3]: 8%
- Activity [4]: 63%
- Activity [5]: 110%
- Activity [6]: 101%
- Activity [7]: 113%
- Activity [8]: 152%
- Activity [9]: 8%
- Activity [10]: 6%
- Activity [11]: 155%
- Activity [12]: 155%
- Activity [13]: 44%
- Activity [14]: 63%
- Activity [15]: 109%
- Activity [16]: 155%
- Activity [17]: 123%
- Activity [18]: 75%
- Activity [19]: 117%
- Activity [20]: 33%
- Activity [21]: 66%
Compound: COc1cc(-c2cn(C)c(=O)c3cnccc23)cc(OC)c1CN1CCN(CCOCCOc2cc(-c3scnc3C)ccc2CNC(=O)[C@@H]2C[C@@H](O)CN2C(=O)[C@@H](NC(=O)C2(F)CC2)C(C)(C)C)CC1

- Activity [22]: inactive
- Activity [23]: inactive
- Activity [24]: inactive
- Activity [25]: inactive
Compound: COc1cc(-c2cn(C)c(=O)c3cnccc23)cc(OC)c1CN1CCN(CCCCCOc2cc(-c3scnc3C)ccc2CNC(=O)[C@@H]2C[C@H](O)CN2C(=O)[C@@H](NC(=O)C2(F)CC2)C(C)(C)C)CC1
